Reference: ChEMBL document CHEMBL4007508, “Discovery and Pre-Clinical Characterization of Third-Generation 4-H Heteroaryldihydropyrimidine (HAP) Analogues as Hepatitis B Virus (HBV) Capsid Inhibitors” (J Med Chem, 2017)
≈ marks a conversion by molar mass, not a printed value.

Tests used:
Hepatitis B virus = experiment: Antiviral activity against HBV infected in human HepG2(2.2.15) cells assessed as decrease in HBV genome replication after 5 days by qPCR method; assay type: functional, cell-based; conditions: HepG2 2.2.15, 120 h
How it was run: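 HepG2.2.15 cells (stable HBV genome, Hep G2-derived; DMEM-F12, 10% FBS, penicillin/streptomycin, 0.5 mg/mL G418) seeded 3 × 10^4/well, incubated overnight at 37 °C. Compounds serially half-log diluted in DMSO, then in medium; final DMSO 0.5%. HBV DNA extracted and quantified by qPCR.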

[1] = Solubility of compound in phosphate buffer at pH 6.5 after one night incubation by HPLC-UV method; assay type: physicochemical
[2] = Selectivity index, ratio of CC50 for HBV infected human HepDE19 cells to EC50 for HBV infected in human HepG2(2.2.15) cells
How it was run: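 Selectivity index calculated as CC50 (HepDE19, CCK-8 viability after 5 days) divided by EC50 (HBV DNA reduction in HepG2.2.15 cells, qPCR).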

[3] = Cytotoxicity against HBV infected human HepDE19 cells assessed as decrease in cell viability after 5 days by CCK8 assay; assay type: cell-based
How it was run: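 Tetracycline-inducible HBV HepDE19 cells seeded 5 × 10^3/well and treated with compounds. After 5 days, viability read by CCK-8 (2 h, 37 °C; absorbance 450 and 630 nm).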

Row | SMILES | EC50 (Hepatitis B virus) [nM] | solubility [1] [µg/mL] | Ratio CC50/EC50 [2] | CC50 at 120 h [3] [nM]
1 | CCOC(=O)C1=C(CN2CCOC[C@H]2C(=O)O)NC(c2nccs2)=N[C@H]1c1ccc(OC)cc1 | > 100 | – | – | –
2 | COC(=O)C1=C(CN2CCOC[C@H]2C(=O)OC)NC(c2nccs2)=N[C@H]1c1ccc(F)cc1Cl | 4 | < 1 | – | –
3 | COC(=O)C1=C(CN2CCOCC2CO)NC(c2nccs2)=N[C@H]1c1ccc(F)cc1Cl (stereo partly specified) | 5 | 475 (≈ 988 µM) | 14800 | 74000
4 | COC(=O)C1=C(CN2CCOC[C@H]2C(=O)O)NC(c2nc(C3CC3)cs2)=N[C@H]1c1ccc(F)cc1Cl | 22 | – | – | –
5 | COC(=O)C1=C(C)NC(c2ncc(F)cc2F)=N[C@H]1c1ccc(F)cc1Cl | 50 to 80 | – | – | –
6 | COC(=O)C1=C(CN2CCOC[C@H]2C(=O)O)NC(c2nc(C)cs2)=N[C@H]1c1ccc(F)cc1Cl | 7 | – | >14826 | > 100000
7 | CC(C)(C)OC(=O)C1=C(CN2CCOC[C@H]2C(=O)O)NC(c2nccs2)=N[C@H]1c1ccc(F)cc1Cl | > 100 | – | – | 41000
8 | COC(=O)C1=C(C)NC(c2nccs2)=NC1c1cccc(C(=O)O)c1 (stereo unspecified) | > 1000 | – | – | –
9 | CCOC(=O)C1=C(CN2CCOC[C@H]2C(=O)O)NC(c2nccs2)=N[C@H]1c1ccc(F)c(F)c1C | 0.6 | – | – | 97000
10 | COC(=O)C1=C(CN2CCOC[C@@]2(C)C(=O)O)NC(c2nccs2)=N[C@H]1c1ccc(F)cc1Cl | 20 | 600 (≈ 1180 µM) | – | > 100000
11 | COC(=O)C1=C(CN2CCOC[C@H]2C(=O)O)NC(c2nccs2)=N[C@H]1c1cccc(F)c1Cl | 4 | – | >25000 | > 100000
12 | CCOC(=O)C1=C(CN2CCOC[C@H]2C(=O)O)NC(c2nccs2)=N[C@H]1c1cccc(Cl)c1Cl | > 100 | – | – | –
13 | CCNC(=O)C1=C(CN2CCOC[C@H]2C(=O)O)NC(c2nccs2)=N[C@H]1c1ccc(F)cc1Cl | > 1000 | – | – | –
14 | COC(=O)C1=C(CN2CCOC[C@H]2C(=O)O)NC(c2nccs2)=N[C@H]1c1ccc(F)cc1C1CC1 | > 100 | – | – | > 100000
15 | COC(=O)C1=C(CN2CCOC[C@H]2C(=O)O)NC(c2ncco2)=N[C@H]1c1ccc(F)cc1Cl | > 1000 | – | – | > 100000
16 | COC(=O)C1=C(CN2CCOC[C@H]2C(=O)O)NC(c2ncc(F)cc2F)=N[C@H]1c1ccc(F)cc1Cl | 8 | – | 2875 | 23000
17 | CC(C)OC(=O)C1=C(CN2CCOC[C@H]2C(=O)O)NC(c2nccs2)=N[C@H]1c1ccc(F)cc1Cl | 17 | – | 4235 | 72000
18 | COC(=O)C1=C(CN2CCO[C@H](C(C)C)[C@H]2C(=O)O)NC(c2nccs2)=N[C@H]1c1ccc(F)cc1Cl | 5 | – | 16200 | 81000
19 | CCOC(=O)C1=C(CN2CCOC[C@H]2C(=O)O)NC(c2nccs2)=N[C@H]1c1cccc(F)c1Br | 0.7 | – | – | 95000
20 | CCOC(=O)C1=C(CN2CCOC[C@H]2C(=O)O)NC(c2nccs2)=N[C@H]1c1ccc(F)cc1C | 3 | – | >33333 | > 100000
21 | COC(=O)C1=C(CN2CCCC[C@H]2C(=O)O)NC(c2nccs2)=N[C@H]1c1ccc(F)cc1Cl | > 1000 | – | – | –
22 | COC(=O)C1=C(CN2CCNC[C@H]2C(=O)O)NC(c2nccs2)=N[C@H]1c1ccc(F)cc1Cl | > 1000 | – | – | –
23 | CCOC(=O)C1=C(CN2CCOC[C@H]2C(=O)O)NC(c2nccs2)=N[C@H]1c1ccccc1Cl | 14 | – | >7143 | > 100000
24 | COC(=O)C1=C(CN2CCOC[C@H]2C(=O)O)NC(c2nccs2)=N[C@H]1c1ccc(F)cc1Br | 6 | – | – | > 100000
25 | COC(=O)C1=C(CN2CCOC[C@H]2C(=O)O)NC(c2nccs2)=N[C@H]1c1ccc(C(F)(F)F)cc1Cl | > 100 | – | 431 | 50000

Row | SMILES | EC50 (Hepatitis B virus) [nM] | solubility [1] [µg/mL] | Ratio CC50/EC50 [2] | CC50 at 120 h [3] [nM]
26 | COC(=O)C1=C(C)NC(c2nc(C(=O)O)cs2)=NC1c1ccc(F)cc1Cl (stereo unspecified) | > 1000 | – | – | –
27 | CCOC(=O)C1=C(CN2CCOC[C@H]2C(=O)O)NC(c2nccs2)=N[C@H]1c1ccc(F)c(F)c1Br | 0.7 | – | 72857 | 51000
28 | CCOC(=O)C1=C(CN2CCOC[C@H]2C(=O)O)NC(c2nccs2)=N[C@H]1c1ccc(C)cc1Cl | 3 | – | >33333 | > 100000
29 | CCOC(=O)C1=C(CN2CCOC[C@H]2C(=O)O)NC(c2nccs2)=N[C@H]1c1ccc(F)cc1 | 15 | – | 4133 | 62000
30 | CC1=C(C(=O)O)C(c2ccc(F)cc2Cl)N=C(c2nccs2)N1 (stereo unspecified) | > 1000 | – | – | –
31 | COC(=O)C1=C(CN2CCOC[C@H]2C(=O)O)NC(c2nccs2)=N[C@H]1c1ccc(F)c(F)c1Br | 1 | – | 80000 | 80000
32 | CCOC(=O)C1=C(CN2CCOC[C@H]2C(=O)O)NC(c2nccs2)=N[C@H]1c1cccc(C#N)c1Cl | > 100 | – | – | –
33 | COC(=O)C1=C(CN2CCOC[C@H]2C(=O)O)NC(c2nccn2C)=N[C@H]1c1ccc(F)cc1Cl | 42 | – | 1952 | 82000
34 | COC(=O)C1=C(CN2CCOC[C@@H]2C(=O)O)NC(c2nccs2)=N[C@H]1c1ccc(F)cc1Cl | 79 | – | >1266 | > 100000
35 | N#CC1=C(CN2CCOC[C@H]2C(=O)O)NC(c2nccs2)=N[C@H]1c1ccc(F)cc1Cl | > 1000 | – | – | –
36 | O=C(OCC(F)(F)F)C1=C(CN2CCOC[C@H]2C(=O)O)NC(c2nccs2)=N[C@H]1c1ccc(F)cc1Cl | 13 | – | 2077 | 27000
37 | CCOC(=O)C1=C(CN2CCOC[C@H]2C(=O)O)NC(c2nccs2)=N[C@H]1c1ccc(F)cc1F | 14 | – | >7143 | > 100000
38 | CCCOC(=O)C1=C(CN2CCOC[C@H]2C(=O)O)NC(c2nccs2)=N[C@H]1c1ccc(F)cc1Cl | 12 | – | >8333 | > 100000
39 | COC(=O)C1=C(CN2CCOC[C@H]2C(=O)O)NC(c2ncoc2C)=N[C@H]1c1ccc(F)cc1Cl | 14 | – | >7143 | > 100000
40 | COC(=O)C1=C(CN2CCOC[C@H]2C(=O)O)NC(c2nccs2)=N[C@H]1c1ccc(F)cc1C(F)(F)F | > 100 | – | – | > 100000
41 | COCCOC(=O)C1=C(CN2CCOC[C@H]2C(=O)O)NC(c2nccs2)=N[C@H]1c1ccc(F)cc1Cl | 190 | – | >526 | > 100000
42 | COC(=O)C1=C(CN2CCOC[C@H]2C(=O)O)NC(c2nccs2)=N[C@H]1c1ccc(F)c(F)c1Cl | 1 | – | >100000 | > 100000
43 | COC(=O)C1=C(CN2CCN(C(C)=O)C[C@H]2C(=O)O)NC(c2nccs2)=N[C@H]1c1ccc(F)cc1Cl | > 1000 | – | – | –
44 | CCOC(=O)C1=C(CN2CCOC[C@H]2C(=O)O)NC(c2nccs2)=N[C@H]1c1ccc(Br)cc1Cl | 3 | – | – | 31000
45 | CCOC(=O)C1=C(CN2CCOC[C@H]2C(=O)O)NC(c2nccs2)=N[C@H]1c1ccc(C#N)cc1 | > 100 | – | – | –
46 | CCOC(=O)C1=C(CN2CCOC[C@H]2C(=O)O)NC(c2nccs2)=N[C@H]1c1ccc(F)cc1Br | – | – | – | 72000
47 | COC(=O)C1=C(CN2CCOC[C@H]2C(=O)O)NC(c2nccs2)=N[C@H]1c1ccc(C)cc1Cl | 11 | – | >9091 | > 100000
48 | CCOC(=O)C1=C(CN2CCOC[C@H]2C(=O)O)NC(c2nccs2)=N[C@H]1c1ccc(F)c(F)c1Cl | 0.6 | – | 48333 | 29000
49 | COC(=O)C1=C(CN2CCOC[C@H]2C(=O)O)NC(c2nccs2)=N[C@H]1c1ccc(F)cc1C | 8 | – | 12500 | > 100000
50 | COC(=O)C1=C(CN2CCOC[C@H]2C(=O)O)NC(c2ncccn2)=N[C@H]1c1ccc(F)cc1Cl | > 1000 | – | – | > 100000
